Reference: ChEMBL document CHEMBL3120098, “Structure-activity relationship (SAR) optimization of 6-(indol-2-yl)pyridine-3-sulfonamides: identification of potent, selective, and orally bioavailable small molecules targeting hepatitis C (HCV) NS4B” (J Med Chem, 2014)

Tests used:
Hepatitis C virus = test: Antiviral activity against HCV1b Con1 infected in human HuH7 cells assessed as inhibition of viral RNA replication by RT-PCR analysis; assay type: functional, organism-based, Hepacivirus hominis; conditions: isolate Con1, Huh-7
[1] = Ratio of EC50 for HCV1b Con1 to plasma concentration in Sprague-Dawley rat at 10 mg/kg, po after 6 hrs
[2] = AUC (0 to 6 hrs) in Sprague-Dawley rat at 10 mg/kg, po; assay type: ADME, organism-based; parameters: time < 6 hr, dose 10 mg/kg, route oral; conditions: plasma
[3] = Toxicity in human HuH7 cells assessed as effect on GAPDH mRNA level; assay type: cell-based, Huh-7
How it was run: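 Run in parallel with replicon assay in Con1 replicon Huh-7 cells (0.5% DMSO, 37 °C); endogenous GAPDH mRNA quantified by TaqMan RT-PCR; highest concentration tested 10000 nM.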

Cytochrome P450 2C9 = Cytochrome P450 2C9 (Homo sapiens, UniProt P11712); test: Inhibition of CYP2C9 in human liver microsomes; assay type: ADME
Chain of Cytochrome P450 2C9 (P11712 whole entry): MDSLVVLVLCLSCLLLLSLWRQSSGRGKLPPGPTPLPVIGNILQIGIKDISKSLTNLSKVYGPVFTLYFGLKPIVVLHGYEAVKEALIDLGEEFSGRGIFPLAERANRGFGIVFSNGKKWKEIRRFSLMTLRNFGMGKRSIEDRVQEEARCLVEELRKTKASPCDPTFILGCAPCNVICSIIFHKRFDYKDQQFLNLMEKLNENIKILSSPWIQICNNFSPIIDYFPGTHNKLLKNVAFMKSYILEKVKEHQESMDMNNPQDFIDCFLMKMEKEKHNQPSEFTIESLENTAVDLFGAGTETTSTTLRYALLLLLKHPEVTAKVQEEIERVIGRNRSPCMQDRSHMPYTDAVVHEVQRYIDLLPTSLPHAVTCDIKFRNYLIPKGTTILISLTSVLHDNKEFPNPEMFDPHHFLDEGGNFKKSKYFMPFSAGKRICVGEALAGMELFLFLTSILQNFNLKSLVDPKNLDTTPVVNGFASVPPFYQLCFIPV

Cytochrome P450 2D6 = Cytochrome P450 2D6 (Homo sapiens, UniProt P10635); test: Inhibition of CYP2D6 in human liver microsomes; assay type: ADME
Chain of Cytochrome P450 2D6 (P10635 whole entry): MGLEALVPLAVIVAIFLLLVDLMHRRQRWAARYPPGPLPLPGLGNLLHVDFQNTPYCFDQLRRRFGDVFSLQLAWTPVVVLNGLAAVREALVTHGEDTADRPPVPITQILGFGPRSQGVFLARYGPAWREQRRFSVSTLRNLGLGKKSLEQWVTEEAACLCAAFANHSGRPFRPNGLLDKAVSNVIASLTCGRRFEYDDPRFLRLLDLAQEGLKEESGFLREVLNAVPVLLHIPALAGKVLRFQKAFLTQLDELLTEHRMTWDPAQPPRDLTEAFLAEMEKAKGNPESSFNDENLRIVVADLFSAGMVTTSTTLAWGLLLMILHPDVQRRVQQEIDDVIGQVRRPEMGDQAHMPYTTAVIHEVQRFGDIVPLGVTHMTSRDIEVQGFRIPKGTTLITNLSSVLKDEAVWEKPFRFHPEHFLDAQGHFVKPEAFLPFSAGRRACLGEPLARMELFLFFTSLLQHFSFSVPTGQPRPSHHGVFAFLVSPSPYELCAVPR

Cytochrome P450 3A4 = Cytochrome P450 3A4 (Homo sapiens, UniProt P08684); test: Inhibition of CYP3A4 in human liver microsomes; assay type: ADME
Chain of Cytochrome P450 3A4 (P08684 whole entry): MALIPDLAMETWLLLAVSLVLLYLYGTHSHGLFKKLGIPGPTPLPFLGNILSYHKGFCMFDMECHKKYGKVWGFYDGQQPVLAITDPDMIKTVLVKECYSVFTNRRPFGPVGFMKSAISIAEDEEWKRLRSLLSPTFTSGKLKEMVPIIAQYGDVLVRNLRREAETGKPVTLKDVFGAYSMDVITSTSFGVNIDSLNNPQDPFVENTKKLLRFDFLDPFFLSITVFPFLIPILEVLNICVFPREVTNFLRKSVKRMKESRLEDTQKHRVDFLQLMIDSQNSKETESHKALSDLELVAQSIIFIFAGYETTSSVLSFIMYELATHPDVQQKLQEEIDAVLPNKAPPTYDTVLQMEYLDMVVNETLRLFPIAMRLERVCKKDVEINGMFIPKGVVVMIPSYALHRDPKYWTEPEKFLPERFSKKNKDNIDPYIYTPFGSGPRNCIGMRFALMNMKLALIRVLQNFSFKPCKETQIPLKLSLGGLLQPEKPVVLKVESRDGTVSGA

[4] = test system: Pregnane X receptor (Homo sapiens); test: Activation of PXR (unknown origin) at 10 uM by reporter gene assay

| EC50 (Hepatitis C virus) [nM] | AUC(0-t) at 6 h [2] [µM·h] | IC50 (Cytochrome P450 2C9) [nM] | IC50 (Cytochrome P450 2D6) [nM] | IC50 (Cytochrome P450 3A4) [nM] | Activity [4] [%] | Structure (SMILES) | Ratio [1] | IC50 [3] [nM] |
| --- | --- | --- | --- | --- | --- | --- | --- | --- |
| 68 |  |  |  |  |  | CC(O)c1cc2c(cc1F)c(C#N)c(-c1ccc(S(=O)(=O)N[C@@H](C)C(F)(F)F)cn1)n2-c1ncccn1 (stereo partly drawn) |  |  |
| 6 | 2.04 |  |  |  |  | C[C@H](NS(=O)(=O)c1ccc(-c2c(C#N)c3cc(F)c(C4CC4)cc3n2-c2ncccn2)nc1)C(F)(F)F | 75 | > 10000 |
| 16 |  |  |  |  |  | C[C@H](NS(=O)(=O)c1ccc(-c2c(C#N)c3cc(F)c(C4CC4)cc3n2-c2ccccn2)nc1)C(F)(F)F |  | > 10000 |
| 32 |  |  |  |  |  | Cc1cnc(-n2c(-c3ccc(S(=O)(=O)N[C@@H](C)C(F)(F)F)cn3)c(C#N)c3cc(F)c(C)cc32)nc1 |  | > 10000 |
| 8 | 3.45 |  |  |  |  | Cc1cc2c(cc1F)c(C#N)c(-c1ccc(S(=O)(=O)N[C@@H](C)C(F)(F)F)cn1)n2-c1ccc(F)cn1 | 42 | > 10000 |
| 400 |  |  |  |  |  | Cc1cc2c(cc1F)c(C#N)c(-c1ccc(S(=O)(=O)N[C@@H](C)C(F)(F)F)cn1)n2-c1ncccc1C |  | > 10000 |
| 5 | 3.85 | > 10000 | > 10000 | > 10000 | 54 | CCc1cc2c(cc1F)c(C#N)c(-c1ccc(S(=O)(=O)N[C@@H](C)C(F)(F)F)cn1)n2-c1ccccn1 | 69 | > 10000 |
| 4 | 0.345 |  |  |  |  | CCc1cc2c(cc1F)c(C#N)c(-c1ccc(S(=O)(=O)N[C@@H](C)C(F)(F)F)cn1)n2-c1cnccn1 | 14 | > 10000 |
| 2 | 2.75 |  |  |  |  | CCc1cc2c(cc1F)c(C#N)c(-c1ccc(S(=O)(=O)N[C@@H](C)C(F)(F)F)cn1)n2-c1nccs1 | 347 | > 10000 |
| 3 | 8.69 | > 10000 | > 10000 | > 10000 | 71 | CCc1cc2c(cc1F)c(C#N)c(-c1ccc(S(=O)(=O)N[C@@H](C)C(F)(F)F)cn1)n2-c1ncc(F)cn1 | 136 | > 10000 |
| 23 | 7.24 |  |  |  |  | CCc1cc2c(cc1F)c(C#N)c(-c1ccc(S(=O)(=O)N[C@@H](C)C(F)(F)F)cn1)n2-c1ncc(C)cn1 | 44 | > 10000 |
| 7 | 20.1 |  |  |  |  | C[C@H](NS(=O)(=O)c1ccc(-c2c(C#N)c3ccc(OC(F)F)cc3n2-c2ncccn2)nc1)C(F)(F)F |  | > 10000 |
| 3 |  |  |  |  |  | Cc1ccc2c(C#N)c(-c3ccc(S(=O)(=O)N[C@@H](C)C(F)(F)F)cn3)n(-c3ncccn3)c2c1 |  | > 10000 |
| 16 | 3.81 |  |  |  |  | C[C@H](NS(=O)(=O)c1ccc(-c2c(C#N)c3cc(F)c(OC(F)F)cc3n2-c2ncccn2)nc1)C(F)(F)F |  | > 10000 |
| 18 | 4.52 |  |  |  |  | Cc1cc2c(cc1F)c(C#N)c(-c1ccc(S(=O)(=O)N[C@@H](C)C(F)(F)F)cn1)n2-c1ccccn1 | 49 | > 10000 |
| 11 | 6.39 |  |  |  |  | Cc1cc2c(cc1F)c(C#N)c(-c1ccc(S(=O)(=O)N[C@@H](C)C(F)(F)F)cn1)n2-c1cccnc1 | 65 | > 10000 |
| 11 | 2.6 |  |  |  |  | Cc1cc2c(cc1F)c(C#N)c(-c1ccc(S(=O)(=O)N[C@@H](C)C(F)(F)F)cn1)n2-c1ccncc1 | 24 | > 10000 |
| 9 | 0.885 |  |  |  |  | Cc1cc2c(cc1F)c(C#N)c(-c1ccc(S(=O)(=O)N[C@@H](C)C(F)(F)F)cn1)n2-c1cnccn1 | 9 | > 10000 |
| 13 | 3.26 |  |  |  |  | Cc1cc2c(cc1F)c(C#N)c(-c1ccc(S(=O)(=O)N[C@@H](C)C(F)(F)F)cn1)n2-c1cccnn1 | 22 | > 10000 |
| 3 | 1.76 |  |  |  |  | Cc1cc2c(cc1F)c(C#N)c(-c1ccc(S(=O)(=O)N[C@@H](C)C(F)(F)F)cn1)n2-c1nccs1 | 96 | > 10000 |
| 20 | 10.3 |  |  |  |  | Cc1cc2c(cc1F)c(C#N)c(-c1ccc(S(=O)(=O)N[C@@H](C)C(F)(F)F)cn1)n2-c1cscn1 | 35 | > 10000 |
| 2 | 0.48 |  |  |  |  | Cc1cc2c(cc1F)c(C#N)c(-c1ccc(S(=O)(=O)N[C@@H](C)C(F)(F)F)cn1)n2-c1cccs1 | 29 | > 10000 |

More lines, now with the values behind:

| Structure (SMILES) | EC50 (Hepatitis C virus) [nM] | AUC(0-t) at 6 h [2] [µM·h] | IC50 (Cytochrome P450 2C9) [nM] | IC50 (Cytochrome P450 2D6) [nM] | IC50 (Cytochrome P450 3A4) [nM] | Activity [4] [%] | Ratio [1] | IC50 [3] [nM] |
| --- | --- | --- | --- | --- | --- | --- | --- | --- |
| CCc1cc2c(cc1F)c(C#N)c(-c1ccc(S(N)(=O)=O)cn1)n2-c1ncccn1 | > 10000 |  |  |  |  |  |  |  |
| CC(O)c1cc2c(cc1F)c(C#N)c(-c1ccc(S(N)(=O)=O)cn1)n2-c1ncccn1 (stereo not drawn) | > 10000 |  |  |  |  |  |  |  |
| C[C@H](NS(=O)(=O)c1ccc(-c2c(C#N)c3cc(F)c(C4CC4)cc3n2-c2ccc(F)cn2)nc1)C(F)(F)F | 12 | 1.7 |  |  |  |  | 20 | > 10000 |
| Cc1ccc(-n2c(-c3ccc(S(=O)(=O)N[C@@H](C)C(F)(F)F)cn3)c(C#N)c3cc(F)c(C)cc32)nc1 | 25 |  |  |  |  |  |  | > 10000 |
| CCc1cc2c(cc1F)c(C#N)c(-c1ccc(S(=O)(=O)N[C@@H](C)C(F)(F)F)cn1)n2-c1ccncc1 | 9 | 6.38 |  |  |  |  | 47 | > 10000 |
| CCc1cc2c(cc1F)c(C#N)c(-c1ccc(S(=O)(=O)N[C@@H](C)C(F)(F)F)cn1)n2-c1ccc(F)cn1 | 13 | 1.79 |  |  |  |  | 12 | > 10000 |
| Cc1cc(F)c2c(C#N)c(-c3ccc(S(=O)(=O)N[C@@H](C)C(F)(F)F)cn3)n(C3CCC3)c2c1 | 153 |  |  |  |  |  |  | > 10000 |
| Cc1cc2c(cc1F)c(C#N)c(-c1ccc(S(=O)(=O)N[C@@H](C)C(F)(F)F)cn1)n2-c1cncs1 | 7 | 6.27 |  |  |  |  | 38 | > 10000 |
| C[C@H](NS(=O)(=O)c1ccc(-c2c(C#N)c3cc(O)c(OC(F)F)cc3n2C2CCC2)nc1)C(F)(F)F | 63 |  |  |  |  |  |  | > 10000 |
| Cc1cc2c(C#N)c(-c3ccc(S(=O)(=O)N[C@@H](C)C(F)(F)F)cn3)n(C3CCC3)c2cc1OC(F)F | 108 |  |  |  |  |  |  | 10000 |
| CCc1cc2c(C#N)c(-c3ccc(S(=O)(=O)N[C@@H](C)C(F)(F)F)cn3)n(C3CCC3)c2cc1OC(F)F | 1400 |  |  |  |  |  |  | > 10000 |
| C[C@H](NS(=O)(=O)c1ccc(-c2c(C#N)c3cc(F)c(C4CC4)cc3n2C2CCC2)nc1)C(F)(F)F | 28 |  |  |  |  |  |  | > 10000 |
| C[C@H](NS(=O)(=O)c1ccc(-c2c(C#N)c3cc(F)c(O)cc3n2C2CCC2)nc1)C(F)(F)F | 410 |  |  |  |  |  |  | > 10000 |
| C[C@H](NS(=O)(=O)c1ccc(-c2c(C#N)c3cc(F)c(Cl)cc3n2C2CCC2)nc1)C(F)(F)F | 460 |  |  |  |  |  |  | > 10000 |
| COc1cc2c(cc1F)c(C#N)c(-c1ccc(S(=O)(=O)N[C@@H](C)C(F)(F)F)cn1)n2C1CCC1 | 74 |  |  |  |  |  |  | > 10000 |
| CSc1cc2c(cc1F)c(C#N)c(-c1ccc(S(=O)(=O)N[C@@H](C)C(F)(F)F)cn1)n2C1CCC1 | 35 |  |  |  |  |  |  | > 10000 |
| C[C@H](NS(=O)(=O)c1ccc(-c2c(C#N)c3c(F)cc(OC(F)F)cc3n2C2CCC2)nc1)C(F)(F)F | 18 |  |  |  |  |  |  | > 10000 |
